The source of these data is ChEMBL document CHEMBL5661970 (Cancer Res, 2006).

Series [1] in a line: AUC (0-infinity) in F344/N JcL-rnu athymic rat at 1 mg/kg, po measured upto 72 hrs by HPLC-MS/MS analysis. The class given is ADME, organism-based. The note with it: in vivo. A digest of the protocol: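 Female athymic rats, four per group, given a single oral dose suspended in 0.5% methyl cellulose in water. Tail-vein blood was drawn at set times up to 72 h. Serum was spiked with internal standard, deproteinated with acetonitrile and analysed by HPLC-MS/MS. AUCinf came from noncompartmental analysis.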

Series [2] deals with A549. Description: Antitumor activity against human A549 cells xenografted in F344/N Jcl-rnu athymic rat assessed as reduction in number of CD31-positive cells in viable regions of tumor at 1.0 mg/kg, po administered once daily for 7 days by immunofluorescence staining analysis relative to control. The note with it: time 7 day. In general terms: A xenograft is tissue or cells of one species grown in another, often human tumour cells in immunodeficient mice.

Series [3] in a line: Half life in F344/N JcL-rnu athymic rat at 5 mg/kg, po measured upto 72 hrs by HPLC-MS/MS analysis. It is filed as ADME, organism-based. The note with it: in vivo. A digest of the protocol:
(§1)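 Female F344/N JcL-rnu rats, four per group, single p.o. dose suspended in 0.5% methyl cellulose. Tail-vein blood sampled at set times to 72 h. Serum spiked with internal standard, deproteinated with acetonitrile, analysed by HPLC-MS/MS. Parameters derived by noncompartmental analysis.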

Series [4] relates to Calu-6. Description: Antitumor activity against human Calu-6 cells xenografted in RH-rnu/rnu athymic rat assessed as tumor growth inhibition at 0.2 mg/kg, po administered once daily for 6 to 21 days by DCE-MRI analysis. The class given is functional, organism-based. The conditions noted are these: time 6-21 day. A digest of the protocol: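 Calu-6 tumor-bearing athymic rats were randomized at 274-287 mm3 and dosed orally at 0.2 or 1.0 mg/kg or vehicle once daily on days 0-13. Tumor growth was followed by T2-weighted MRI at 1.5 T through day 21.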

For series [5], the system named is Calu-6. Description: Antitumor activity against human Calu-6 cells xenografted in RH-rnu/rnu athymic rat assessed as decrease in capillary permeability in tumor at 1 mg/kg, po measured on day 2 by DCE-MRI analysis relative to control. On the set-up: scale not given: the % may be the effect or the level left.
The nature of series [6]: Cmax in F344/N JcL-rnu athymic rat at 0.04 mg/kg, po measured upto 72 hrs by HPLC-MS/MS analysis. The class given is ADME, organism-based. The note with it: in vivo. A digest of the protocol: as §1
Series [7] has as its target Mitogen-activated protein kinase 3 (Homo sapiens, UniProt P27361). Briefly: Inhibition of ERK1 phosphorylation in bFGF-stimulated serum-starved human HUVEC cells by immunoblotting analysis. The class given is cell-based.
Series [8] has as its system Calu-6. Description: Antitumor activity against human Calu-6 cells xenografted in RH-rnu/rnu athymic rat assessed as decrease in capillary permeability in tumor at 1.0 mg/kg, po measured on day 13 by DCE-MRI analysis relative to control. It is filed as functional. Also on record: scale not given: the % may be the effect or the level left.
The subject of series [9] is OVCAR-3. Description: Antitumor activity against human OVCAR-3 cells xenografted in gamma-irradiation induced RH-rnu/rnu athymic rat assessed as tumor growth inhibition at 0.2 mg/kg, po administered once daily for 2 weeks and measured on day 14 relative to control. The note with it: OVCAR-3, light or radiation study, 336 h, read-out: TGI. The class given is functional. A digest of the protocol:
(§2)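 Rats were γ-irradiated with 7 Gy whole body, and 24 h later received s.c. tumor cells. Fragments (20-30 mg) from ~1,500 mm3 tumors were then implanted s.c. into irradiated athymic rats. Oral dosing at 0.2 or 1 mg/kg or vehicle ran once daily for 2 weeks from day 0. Tumors were measured with calipers twice weekly (length×width²×0.5). TGI% was taken versus vehicle on day 14 (BxPC-3: day 13), with an unpaired t test on RTV.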

Series [10] can be described thus: Apparent oral volume of distribution in F344/N JcL-rnu athymic rat at 1 mg/kg, po measured upto 72 hrs by HPLC-MS/MS analysis. The conditions noted are these: in vivo. The class given is ADME, organism-based. A digest of the protocol: as §1
Series [11] deals with DU-145. Briefly: Antitumor activity against human DU-145 cells xenografted in gamma-irradiation induced RH-rnu/rnu athymic rat assessed as tumor growth inhibition at 1.0 mg/kg, po administered once daily for 2 weeks and measured on day 14 relative to control. It is filed as functional. The note with it: DU-145, light or radiation study, 336 h, read-out: TGI. A digest of the protocol: as §2

Series [12] has as its system SK-OV-3. Briefly: Antitumor activity against human SK-OV-3 cells xenografted in gamma-irradiation induced RH-rnu/rnu athymic rat assessed as tumor growth inhibition at 0.2 mg/kg, po administered once daily for 2 weeks and measured on day 14 relative to control. It is filed as functional. The note with it: SK-OV-3, light or radiation study, 336 h, read-out: TGI.
Series [13] addresses Insulin-like growth factor 1 receptor (Homo sapiens, UniProt P08069). Briefly: Inhibition of IGF-1R (unknown origin) in presence of ATP. Summed up: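 Cell-free kinase assay using recombinant tyrosine kinases with 1 μmol/L ATP, run in quadruplicate. IC50 values determined.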
Series [14] concerns Calu-6. Description: Antitumor activity against human Calu-6 cells xenografted in RH-rnu/rnu athymic rat assessed as tumor growth inhibition at 0.2 mg/kg, po administered once daily for 6 to 21 days by DCE-MRI analysis. The conditions noted are these: time 6-21 day.
In series [15] the test system is CAKI-1. Briefly: Antitumor activity against human CAKI-1 cells xenografted in gamma-irradiation induced RH-rnu/rnu athymic rat assessed as tumor growth inhibition at 0.2 mg/kg, po administered once daily for 2 weeks and measured on day 14 relative to control. The conditions noted are these: CAKI-1, light or radiation study, 336 h, read-out: TGI. The class given is functional. Summed up: as §2

Series [16] can be described thus: Antitumor activity against human CGL-9 cells xenografted in gamma-irradiation induced RH-rnu/rnu athymic rat assessed as tumor growth inhibition at 1.0 mg/kg, po administered once daily for 2 weeks and measured on day 14 relative to control. It is filed as functional. The note with it: CGL-9, light or radiation study, 336 h, read-out: TGI. A digest of the protocol: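 Human tumor cells inoculated s.c. in right flank of athymic rats 24 h after whole-body γ-irradiation (7 Gy, Co60); established ~1,500 mm3 tumors excised and 20-30 mg fragments implanted s.c. in irradiated rats. Oral dosing in 0.5% methyl cellulose vehicle from randomization (day 0). Tumor volume measured twice weekly by calipers, (length × width²) × 0.5; TGI% versus vehicle on day 14.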

Series [17] concerns the target Tyrosine-protein kinase JAK2 (Homo sapiens, UniProt O60674). Briefly: Inhibition of Jak2 (unknown origin) in presence of ATP.
In series [18] the target is Epidermal growth factor receptor (Homo sapiens, UniProt P00533). Briefly: Inhibition of EGFR phosphorylation in serum starved human A-431 cells incubated for 1 hr by immunoblotting analysis. It is filed as cell-based. Summed up: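 Cells starved overnight in basic medium with 0.5% FBS, incubated 1 h with compound or 0.1% DMSO, then stimulated 5 min at 37°C with human recombinant cognate ligand. Receptor immunoprecipitated from lysate and immunoblotted for phosphotyrosine; IC50 by nonlinear regression of percent inhibition, n = 4.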

Series [19] relates to MDA-MB-231. Briefly: Antitumor activity against human MDA-MB-231 cells xenografted in gamma-irradiation induced RH-rnu/rnu athymic rat assessed as tumor growth inhibition at 0.2 mg/kg, po administered once daily for 2 weeks and measured on day 14 relative to control. The conditions noted are these: MDA-MB-231, light or radiation study, 336 h, read-out: TGI. It is filed as functional. A digest of the protocol:
as §2

The nature of series [20]: Average concentration at steady state in F344/N JcL-rnu athymic rat at 0.2 mg/kg/day, po measured upto 72 hrs by HPLC-MS/MS analysis. The class given is ADME, organism-based. The conditions noted are these: in vivo. Summed up:
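Steady-state serum levels for repeated oral 0.2 mg/kg daily dosing were simulated from single-dose serum data (female F344/N JcL-rnu rats, four per group, tail-vein sampling to 72 h, HPLC-MS/MS, noncompartmental analysis), not measured directly.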

SMILES strings stand for the structures. The source made the active and inactive calls. No cut-off for these calls is given here. Some results are limits rather than exact numbers.

Chain of Tyrosine-protein kinase JAK2 (O60674 whole entry): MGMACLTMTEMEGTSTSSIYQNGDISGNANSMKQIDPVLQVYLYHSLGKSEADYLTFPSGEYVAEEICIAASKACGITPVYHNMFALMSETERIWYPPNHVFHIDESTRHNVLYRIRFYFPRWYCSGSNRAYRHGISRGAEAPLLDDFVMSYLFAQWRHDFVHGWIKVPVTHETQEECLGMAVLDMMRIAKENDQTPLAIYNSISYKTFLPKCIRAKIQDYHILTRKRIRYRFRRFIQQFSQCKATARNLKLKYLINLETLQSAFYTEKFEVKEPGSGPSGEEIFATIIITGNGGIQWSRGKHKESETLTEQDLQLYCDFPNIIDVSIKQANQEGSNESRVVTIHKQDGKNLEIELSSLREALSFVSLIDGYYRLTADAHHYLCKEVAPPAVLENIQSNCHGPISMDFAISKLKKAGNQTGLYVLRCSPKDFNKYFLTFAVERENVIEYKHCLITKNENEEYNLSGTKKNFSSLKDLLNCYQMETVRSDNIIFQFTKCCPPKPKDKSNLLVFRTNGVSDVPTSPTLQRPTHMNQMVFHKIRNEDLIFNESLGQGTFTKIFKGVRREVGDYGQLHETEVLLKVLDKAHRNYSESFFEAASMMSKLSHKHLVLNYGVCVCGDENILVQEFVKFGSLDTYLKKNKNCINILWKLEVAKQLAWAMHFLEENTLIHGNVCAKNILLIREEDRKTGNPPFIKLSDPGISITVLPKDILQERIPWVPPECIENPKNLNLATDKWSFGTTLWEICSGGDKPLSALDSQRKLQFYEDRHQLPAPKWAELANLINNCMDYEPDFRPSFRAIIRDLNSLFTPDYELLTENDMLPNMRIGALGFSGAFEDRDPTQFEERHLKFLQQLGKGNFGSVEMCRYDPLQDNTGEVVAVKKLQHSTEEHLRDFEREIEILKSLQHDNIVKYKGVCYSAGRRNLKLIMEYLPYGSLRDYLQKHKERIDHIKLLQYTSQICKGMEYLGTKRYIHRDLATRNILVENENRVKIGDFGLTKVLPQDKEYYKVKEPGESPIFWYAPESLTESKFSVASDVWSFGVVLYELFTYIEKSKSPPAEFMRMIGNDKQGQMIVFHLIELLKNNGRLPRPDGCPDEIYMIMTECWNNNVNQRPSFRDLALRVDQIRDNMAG
Chain of Epidermal growth factor receptor (P00533 whole entry): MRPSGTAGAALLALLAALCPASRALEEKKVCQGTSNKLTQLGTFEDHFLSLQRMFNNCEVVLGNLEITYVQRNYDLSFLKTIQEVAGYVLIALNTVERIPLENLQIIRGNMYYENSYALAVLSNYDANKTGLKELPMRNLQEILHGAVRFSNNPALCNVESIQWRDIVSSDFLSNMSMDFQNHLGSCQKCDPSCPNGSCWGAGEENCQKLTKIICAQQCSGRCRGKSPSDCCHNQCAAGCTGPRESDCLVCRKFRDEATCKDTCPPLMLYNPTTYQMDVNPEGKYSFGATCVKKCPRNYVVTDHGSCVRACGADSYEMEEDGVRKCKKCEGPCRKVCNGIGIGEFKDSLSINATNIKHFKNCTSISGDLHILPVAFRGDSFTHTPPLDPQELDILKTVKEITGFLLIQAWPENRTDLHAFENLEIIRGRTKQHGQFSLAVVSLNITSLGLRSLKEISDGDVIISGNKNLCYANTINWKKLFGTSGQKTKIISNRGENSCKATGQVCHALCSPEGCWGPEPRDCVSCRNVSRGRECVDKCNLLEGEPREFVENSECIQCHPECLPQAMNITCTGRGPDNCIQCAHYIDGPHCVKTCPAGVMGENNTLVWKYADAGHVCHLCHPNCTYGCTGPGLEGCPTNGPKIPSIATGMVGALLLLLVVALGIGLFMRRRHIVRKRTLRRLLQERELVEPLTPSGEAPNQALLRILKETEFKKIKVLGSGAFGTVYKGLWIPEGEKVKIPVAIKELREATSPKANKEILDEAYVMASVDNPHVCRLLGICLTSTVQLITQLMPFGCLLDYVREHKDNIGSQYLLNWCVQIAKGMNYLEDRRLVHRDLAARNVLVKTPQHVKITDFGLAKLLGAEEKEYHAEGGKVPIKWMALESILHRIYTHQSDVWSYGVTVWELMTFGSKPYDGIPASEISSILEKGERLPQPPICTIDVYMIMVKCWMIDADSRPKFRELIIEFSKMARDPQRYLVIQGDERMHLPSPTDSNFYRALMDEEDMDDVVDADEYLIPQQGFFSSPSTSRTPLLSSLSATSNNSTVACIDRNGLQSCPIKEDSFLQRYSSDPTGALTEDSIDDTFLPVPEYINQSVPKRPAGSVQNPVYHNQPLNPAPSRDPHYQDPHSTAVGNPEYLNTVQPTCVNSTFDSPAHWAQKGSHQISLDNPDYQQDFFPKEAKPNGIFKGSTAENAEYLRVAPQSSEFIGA
Chain of Mitogen-activated protein kinase 3 (P27361 whole entry): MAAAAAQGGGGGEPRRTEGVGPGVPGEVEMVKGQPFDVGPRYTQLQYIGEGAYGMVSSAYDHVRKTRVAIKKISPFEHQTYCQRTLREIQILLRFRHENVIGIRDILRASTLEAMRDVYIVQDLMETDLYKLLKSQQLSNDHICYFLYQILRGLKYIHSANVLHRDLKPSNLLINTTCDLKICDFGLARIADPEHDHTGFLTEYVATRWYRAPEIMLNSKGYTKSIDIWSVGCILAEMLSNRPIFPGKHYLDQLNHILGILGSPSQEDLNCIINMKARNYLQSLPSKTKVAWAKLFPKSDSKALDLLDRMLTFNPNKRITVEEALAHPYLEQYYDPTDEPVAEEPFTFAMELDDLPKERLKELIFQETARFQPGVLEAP
Chain of Insulin-like growth factor 1 receptor (P08069 31-736 limits assumed): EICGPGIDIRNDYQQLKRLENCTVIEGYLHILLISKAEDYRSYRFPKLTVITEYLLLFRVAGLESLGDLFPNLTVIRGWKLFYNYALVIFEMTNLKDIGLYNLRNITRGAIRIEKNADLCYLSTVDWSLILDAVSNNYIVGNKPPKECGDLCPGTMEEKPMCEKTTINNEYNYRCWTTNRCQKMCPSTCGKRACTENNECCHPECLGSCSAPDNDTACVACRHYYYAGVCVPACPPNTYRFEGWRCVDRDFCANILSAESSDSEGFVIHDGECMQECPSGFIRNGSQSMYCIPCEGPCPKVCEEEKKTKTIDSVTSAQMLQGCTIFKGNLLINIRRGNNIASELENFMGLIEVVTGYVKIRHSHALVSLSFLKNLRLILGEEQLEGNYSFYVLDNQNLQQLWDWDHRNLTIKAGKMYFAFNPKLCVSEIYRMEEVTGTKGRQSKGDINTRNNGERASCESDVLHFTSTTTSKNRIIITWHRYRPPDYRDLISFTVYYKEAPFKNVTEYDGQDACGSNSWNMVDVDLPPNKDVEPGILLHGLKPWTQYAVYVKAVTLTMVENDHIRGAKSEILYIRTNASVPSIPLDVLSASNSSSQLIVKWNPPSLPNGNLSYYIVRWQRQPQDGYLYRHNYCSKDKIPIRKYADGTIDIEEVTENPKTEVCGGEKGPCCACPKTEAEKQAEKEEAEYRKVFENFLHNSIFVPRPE
Chain of Insulin-like growth factor 1 receptor (P08069 741-1367 limits assumed): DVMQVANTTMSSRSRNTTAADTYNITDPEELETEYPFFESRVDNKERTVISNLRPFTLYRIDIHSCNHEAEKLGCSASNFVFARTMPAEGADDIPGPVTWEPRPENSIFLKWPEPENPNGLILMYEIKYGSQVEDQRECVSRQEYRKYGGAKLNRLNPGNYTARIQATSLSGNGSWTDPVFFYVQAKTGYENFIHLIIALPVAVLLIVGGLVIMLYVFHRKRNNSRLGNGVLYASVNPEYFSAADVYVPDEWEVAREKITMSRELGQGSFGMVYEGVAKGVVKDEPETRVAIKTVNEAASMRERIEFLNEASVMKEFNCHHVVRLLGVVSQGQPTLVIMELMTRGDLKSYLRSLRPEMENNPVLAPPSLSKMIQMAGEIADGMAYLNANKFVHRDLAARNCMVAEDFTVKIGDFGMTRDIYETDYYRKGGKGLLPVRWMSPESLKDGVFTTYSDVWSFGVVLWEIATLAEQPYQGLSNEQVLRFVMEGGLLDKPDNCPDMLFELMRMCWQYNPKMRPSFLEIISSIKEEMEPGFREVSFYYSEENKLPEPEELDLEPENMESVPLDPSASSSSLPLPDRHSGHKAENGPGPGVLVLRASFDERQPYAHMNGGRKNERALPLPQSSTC

Turning to `COc1cc2nccc(Oc3ccc(NC(=O)Nc4cc(C)on4)c(Cl)c3)c2cc1OC` [TIVOZANIB], in [1], the AUC(0-inf) is 7640 ng·h/mL. Besides, the Activity is 78.2% in [2], 55% in [5] and 61% in series [8]. Also, in series [3], the half-life was 7.94 h. For the same molecule, the result in series [4] and in series [14] was Active. In addition, in [6], the concentration peaked (Cmax) at 21.6 ng/mL. Also, in series [7], the inhibition result is “inactive”. The inhibition in vivo at 0.2 mg/kg in series [9] is 25%; in [12], 93.4%; in series [15], 26.9%; in series [19], 77%. The Vd/F in series [10] came to 1.54 L/kg. The inhibition in vivo at 1 mg/kg was > 100% in [11] and 96.2% in series [16]. The IC50 in series [13] was > 1000 nM; in series [17], > 1000 nM; in series [18], “Not Determined(Insoluble)”. Further, the “Cave,ss” value in [20] stood at 69.5 ng/mL.

The term AUC(0-inf) denotes total exposure, with the tail of the curve extrapolated. The half-life is the time in which the quantity being followed falls by half. Usually Cmax stands for the peak of the concentration-time curve. For orientation: Vd/F means the apparent distribution volume after extravascular dosing. The term IC50 denotes the concentration that inhibits the measured activity by half.
